Reference: ChEMBL document CHEMBL3612041, “Combating highly resistant emerging pathogen Mycobacterium abscessus and Mycobacterium tuberculosis with novel salicylanilide esters and carbamates” (Eur J Med Chem, 2015)
Converted amounts (≈) assume the structure as drawn.

Experiments:
[1] = test system: Mycobacterium tuberculosis; test: Antimycobacterial activity against INH/RIF/rifabutine/streptomycin/ethambutol/ofloxacin/gentamicin/amikacin-resistance Mycobacterium tuberculosis Praha 131 after 14 days by microbroth dilution method; format: functional; conditions: Praha 131, 336 h
Summary of the method: (§1)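 Micromethod MIC in Sula semisynthetic medium, pH 6.5. Incubation at 37 °C, read at 14 and 21 days. MIC taken as the lowest concentration giving complete inhibition of mycobacterial growth.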

[2] = Selectivity index, ratio of IC50 for human MONO-MAC-6 cells to MIC for multidrug-resistance Mycobacterium tuberculosis A8; format: toxicity; conditions: read-out: Selectivity Index
[3] = test system: Mycobacterium tuberculosis; test: Antimycobacterial activity against INH/RIF/rifabutine/streptomycin-resistance Mycobacterium tuberculosis 9449/2006 after 21 days by microbroth dilution method; format: functional; conditions: 9449/2006, 504 h; summary of the method: as §1
[4] = test system: Mycobacterium tuberculosis; test: Antimycobacterial activity against INH/RIF/rifabutine/streptomycin/ethambutol/ofloxacin/gentamicin/amikacin-resistance Mycobacterium tuberculosis Praha 131 after 21 days by microbroth dilution method; format: functional; conditions: Praha 131, 504 h; summary of the method: as §1
[5] = Selectivity index, ratio of IC50 for human MONO-MAC-6 cells to MIC for INH/RIF/rifabutine/streptomycin-resistance Mycobacterium tuberculosis 9449/2006 after 21 days; format: toxicity; conditions: read-out: Selectivity Index
[6] = test system: Mycobacterium tuberculosis; test: Antimycobacterial activity against INH/RIF/rifabutine/streptomycin-resistance Mycobacterium tuberculosis 9449/2006 after 14 days by microbroth dilution method; format: functional; conditions: 9449/2006, 336 h; summary of the method: as §1
[7] = Selectivity index, ratio of IC50 for human MONO-MAC-6 cells to MIC for INH/RIF/rifabutine/streptomycin/ethambutol/ofloxacin/gentamicin/amikacin-resistance Mycobacterium tuberculosis Praha 131 after 21 days; format: toxicity; conditions: read-out: Selectivity Index
[8] = test system: Mycobacterium tuberculosis; test: Antimycobacterial activity against multidrug-resistance Mycobacterium tuberculosis A8 after 28 days by serial dilution method; format: functional; conditions: for MIC: Mycobacterium tuberculosis, A8, 672 h
Summary of the method: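 Serial dilution in in-house Sula semisynthetic medium, pH 6.5. Compounds added as DMSO solutions at 10 doses, final 0.05–100 µg/mL. Incubation at 37 °C, 7 days for M. abscessus and 28 days for M. tuberculosis strains. MIC taken as the lowest concentration giving visible growth inhibition, confirmed by CFU on drug-free Löwenstein-Jensen medium after further equal incubation. Repeated at least twice.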

Compound | MIC [1] [µM] | selectivity ratio [2] | MIC [3] [µM] | MIC [4] [µM] | selectivity ratio at 504 h [5] | MIC [6] [µM] | selectivity ratio at 504 h [7] | Activity [8] [CFU] | MIC [8] [µM]
CCCNC(=O)Oc1ccc(Cl)cc1C(=O)Nc1ccc(Cl)c(Cl)c1 | 1 (≈ 0.402 µg/mL) | 5.4 | 1 (≈ 0.402 µg/mL) | 1 (≈ 0.402 µg/mL) | 7 | 1 (≈ 0.402 µg/mL) | 7 | 2 | 1.3 (≈ 0.522 µg/mL)
O=C(NCCCl)Oc1ccc(Br)cc1C(=O)Nc1ccc(C(=O)c2ccccc2)cc1 | – | 1.2 | – | – | – | – | – | 0 | 20 (≈ 10 µg/mL)
O=C(c1ccccc1)c1ccc(NC(=O)c2cc(Cl)ccc2O)cc1 | – | 3.4 | – | – | – | – | – | 50 | 14.2 (≈ 5 µg/mL)
O=C(NCCCCl)Oc1ccc(Cl)cc1C(=O)Nc1ccc(C(=O)c2ccccc2)cc1 | – | 0.8 | – | – | – | – | – | 0 | 21.3 (≈ 10 µg/mL)
O=C(Oc1ccc(Br)cc1C(=O)Nc1ccc(Cl)c(Cl)c1)c1cnc(Cl)cn1 | – | 2.9 | – | – | – | – | – | 11 | 2 (≈ 1 µg/mL)
O=C(NCCCl)Oc1ccc(Cl)cc1C(=O)Nc1ccc(Cl)c(Cl)c1 | – | 1.9 | – | – | – | – | – | 0 | 2.4 (≈ 1.01 µg/mL)
O=C(NCCCCl)Oc1ccc(Br)cc1C(=O)Nc1ccc(C(=O)c2ccccc2)cc1 | – | 6.6 | – | – | – | – | – | 1 | 1.9 (≈ 0.98 µg/mL)
O=C(Oc1ccc(Br)cc1C(=O)Nc1ccc(C(F)(F)F)cc1)c1cnccn1 | – | – | 0.5 (≈ 0.233 µg/mL) | 0.5 (≈ 0.233 µg/mL) | – | – | – | – | –
O=C(c1ccccc1)c1ccc(NC(=O)c2cc(Br)ccc2O)cc1 | – | 1.7 | – | – | – | – | – | 1 | 12.7 (≈ 5.03 µg/mL)
O=C(NCCCCl)Oc1ccc(Br)cc1C(=O)Nc1ccc(C(F)(F)F)cc1 | 1 (≈ 0.48 µg/mL) | 5.7 | 2 (≈ 0.959 µg/mL) | 2 (≈ 0.959 µg/mL) | 2.9 | 1 (≈ 0.48 µg/mL) | 2.9 | 0 | 1 (≈ 0.48 µg/mL)
O=C(NCCCCl)Oc1ccc(Br)cc1C(=O)Nc1ccc(Cl)c(Cl)c1 | 1 (≈ 0.481 µg/mL) | 9.5 | 2 (≈ 0.961 µg/mL) | 1 (≈ 0.481 µg/mL) | 4.8 | 1 (≈ 0.481 µg/mL) | 9.5 | 2 | 1 (≈ 0.481 µg/mL)
O=C(NCCCl)Oc1ccc(Br)cc1C(=O)Nc1ccc(C(F)(F)F)cc1 | 1 (≈ 0.466 µg/mL) | 8.5 | 2 (≈ 0.931 µg/mL) | 2 (≈ 0.931 µg/mL) | 4.7 | 1 (≈ 0.466 µg/mL) | 4.7 | 9 | 1.1 (≈ 0.512 µg/mL)
O=C(O)c1cnc(Cl)cn1 | – | – | – | – | – | – | – | – | > 633
O=C(Nc1ccc(C(F)(F)F)cc1)c1cc(Br)ccc1O | – | 2.7 | – | – | – | – | – | 0 | 2.8 (≈ 1.01 µg/mL)
O=C(Oc1ccc(Br)cc1C(=O)Nc1ccc(C(F)(F)F)cc1)c1cnc(Cl)cn1 | 2 (≈ 1 µg/mL) | 0.6 | 2 (≈ 1 µg/mL) | 2 (≈ 1 µg/mL) | 0.6 | 1 (≈ 0.501 µg/mL) | 0.6 | 22 | 2 (≈ 1 µg/mL)
O=C(Nc1ccc(Cl)c(Cl)c1)c1cc(Cl)ccc1O | – | 2.3 | – | – | – | – | – | 8 | 1.6 (≈ 0.507 µg/mL)
O=C(NCCCl)Oc1ccc(Cl)cc1C(=O)Nc1ccc(C(=O)c2ccccc2)cc1 | – | 3.5 | – | – | – | – | – | 21 | 10.9 (≈ 4.98 µg/mL)
O=C(Oc1ccc(Cl)cc1C(=O)Nc1ccc(Cl)c(Cl)c1)c1cnccn1 | – | – | 0.25 (≈ 0.106 µg/mL) | 0.125 (≈ 0.0528 µg/mL) | – | – | – | – | –
O=C(Oc1ccc(Cl)cc1C(=O)Nc1ccc(C(F)(F)F)cc1)c1cnccn1 | – | – | 0.5 (≈ 0.211 µg/mL) | 1 (≈ 0.422 µg/mL) | – | – | – | – | –
O=C(Oc1ccc(Cl)cc1C(=O)Nc1ccc(Cl)c(Cl)c1)c1cnc(Cl)cn1 | 1 (≈ 0.457 µg/mL) | 2.3 | 2 (≈ 0.914 µg/mL) | 2 (≈ 0.914 µg/mL) | 5.1 | 1 (≈ 0.457 µg/mL) | 5.1 | 0 | 4.4 (≈ 2.01 µg/mL)
CCCNC(=O)Oc1ccc(Cl)cc1C(=O)Nc1ccc(C(=O)c2ccccc2)cc1 | – | 1.6 | – | – | – | – | – | 6 | 11.5 (≈ 5.02 µg/mL)
O=C(Nc1ccc(C(F)(F)F)cc1)c1cc(Cl)ccc1O | – | – | – | – | – | – | – | 0 | 1.6 (≈ 0.505 µg/mL)
O=C(NCCCCl)Oc1ccc(Cl)cc1C(=O)Nc1ccc(C(F)(F)F)cc1 | 1 (≈ 0.435 µg/mL) | 7.3 | 2 (≈ 0.87 µg/mL) | 2 (≈ 0.87 µg/mL) | 4.4 | 1 (≈ 0.435 µg/mL) | 4.4 | 0 | 1.2 (≈ 0.522 µg/mL)
O=C(Nc1ccc(Cl)c(Cl)c1)c1cc(Br)ccc1O | – | 1.3 | – | – | – | – | – | 0 | 2.8 (≈ 1.01 µg/mL)
O=C(NCCCl)Oc1ccc(Cl)cc1C(=O)Nc1ccc(C(F)(F)F)cc1 | 1 (≈ 0.421 µg/mL) | 6.3 | 1 (≈ 0.421 µg/mL) | 2 (≈ 0.842 µg/mL) | 7.6 | 0.5 (≈ 0.211 µg/mL) | 3.8 | 0 | 1.2 (≈ 0.505 µg/mL)
O=C(NCCCl)Oc1ccc(Br)cc1C(=O)Nc1ccc(Cl)c(Cl)c1 | 1 (≈ 0.467 µg/mL) | 3.1 | 2 (≈ 0.933 µg/mL) | 2 (≈ 0.933 µg/mL) | 3.5 | 1 (≈ 0.467 µg/mL) | 3.5 | 0 | 2.2 (≈ 1.03 µg/mL)
O=C(NCCCCl)Oc1ccc(Cl)cc1C(=O)Nc1ccc(Cl)c(Cl)c1 | – | 2.1 | – | – | – | – | – | 1 | 1.2 (≈ 0.523 µg/mL)
O=C(Oc1ccc(Cl)cc1C(=O)Nc1ccc(C(F)(F)F)cc1)c1cnc(Cl)cn1 | 1 (≈ 0.456 µg/mL) | 1 | 2 (≈ 0.912 µg/mL) | 1 (≈ 0.456 µg/mL) | 0.6 | 1 (≈ 0.456 µg/mL) | 1.1 | 1 | 1.1 (≈ 0.502 µg/mL)
NNC(=O)c1ccncc1 [ISONIAZID] | – | – | – | – | – | – | – | 12 | 7.3 (≈ 1 µg/mL)
